Measured values published in ChEMBL document CHEMBL4007422 (J Med Chem, 2017).
The source made the active and inactive calls. The rule behind the calls is not given here.

Key:
[1] = target: T1, 5-hydroxytryptamine receptor 1A (Homo sapiens) (UniProt P08908); experiment: Displacement of [3H]-8-OH-DPAT from recombinant human 5-HT1A receptor expressed in HEK293 EBNA cell membranes after 120 mins by microbeta scintillation counting analysis
T1 sequence (whole entry): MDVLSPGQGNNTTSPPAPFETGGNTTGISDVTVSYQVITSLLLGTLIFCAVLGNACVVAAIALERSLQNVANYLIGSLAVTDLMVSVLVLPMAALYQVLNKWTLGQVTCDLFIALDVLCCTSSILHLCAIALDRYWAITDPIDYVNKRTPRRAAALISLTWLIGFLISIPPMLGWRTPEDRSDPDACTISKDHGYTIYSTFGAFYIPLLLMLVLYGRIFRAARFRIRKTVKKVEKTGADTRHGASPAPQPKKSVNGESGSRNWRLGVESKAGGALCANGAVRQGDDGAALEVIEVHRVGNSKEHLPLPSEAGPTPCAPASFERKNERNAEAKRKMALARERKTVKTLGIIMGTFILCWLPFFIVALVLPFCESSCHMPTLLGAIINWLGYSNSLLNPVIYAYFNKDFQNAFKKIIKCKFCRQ

[2] = target: 5-hydroxytryptamine receptor 4 (Homo sapiens) (UniProt Q13639); experiment: Displacement of [3H]-GR113808 from recombinant human 5-HT4B receptor expressed in Chem1 cell membranes after 120 mins by microbeta scintillation counting analysis
Cytochrome P450 2D6 = Cytochrome P450 2D6 (Homo sapiens, UniProt P10635); experiment: Inhibition of CYP2D6 in human liver microsomes in presence of NADPH by LC-MS/MS analysis
[3] = AUC (0 to t) in Wistar rat at 10 mg/kg, po by LC-MS/MS analysis; assay type: ADME, organism-based; conditions: Wistar, in vivo
[4] = Half life in Wistar rat at 10 mg/kg, iv by LC-MS/MS analysis; assay type: ADME, organism-based; conditions: in vivo
Homo sapiens [5] = organism: Homo sapiens; experiment: Toxicity in human assessed as changes in QTc interval during phase-I clinical trail
[6] = target: Alpha-2C adrenergic receptor (Homo sapiens, UniProt P18825); experiment: Inhibition of recombinant human adrenergic alpha 2C receptor expressed in CHO cells assessed as inhibition of 5-HT stimulated cAMP accumulation after 4 hrs by luciferase reporter gene assay; assay type: functional, cell-based
[7] = Protein binding in human plasma at 1 uM after 6 hrs by LC-MS/MS based rapid equilibrium dialysis method; assay type: ADME, cell-free; conditions: read-out: PPB (converted)
Summary of the method: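 Plasma protein binding in rat, dog and human plasma determined by equilibrium dialysis.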

[8] = Clearance in Beagle dog at 3 mg/kg, iv; assay type: ADME, organism-based, Canis lupus familiaris; conditions: in vivo
[9] = Oral bioavailability in Beagle dog at 10 mg/kg; assay type: ADME, organism-based, Canis lupus familiaris; conditions: in vivo
Cytochrome P450 3A4 [10] = target: T2, Cytochrome P450 3A4 (Homo sapiens, UniProt P08684); experiment: Inhibition of CYP3A4 in human liver microsomes using testosterone as substrate in presence of NADPH by LC-MS/MS analysis; assay type: ADME
Summary of the method: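 CYP3A4 inhibition in human liver microsomes using testosterone hydroxylation as the probe reaction; IC50 determined.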

Cytochrome P450 2C19 = Cytochrome P450 2C19 (Homo sapiens, UniProt P33261); experiment: Inhibition of CYP2C19 in human liver microsomes using mephenytoin as substrate in presence of NADPH by LC-MS/MS analysis; assay type: ADME
Summary of the method: (§1)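 Pooled human liver microsomes. IC50 determined from isoform-specific marker activities for CYP1A2, 2A6, 2B6, 2C8, 2C9, 2C19 (mephenytoin hydroxylation) and 2E1.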

Hepatocyte = experiment: Induction of CYP3A4 mRNA expression in human hepatocytes at 0.01 to 1 uM after 3 days by qRT-PCR analysis; assay type: ADME, cell-based; conditions: 72 h
Summary of the method: (§2)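 Plateable human hepatocytes exposed to 0.01, 0.1 and 1.0 μM. CYP1A2, CYP2B6 and CYP3A4 induction read as both mRNA expression and enzyme activity.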

Cytochrome P450 2A6 = Cytochrome P450 2A6 (Homo sapiens, UniProt P11509); experiment: Inhibition of CYP2A6 in human liver microsomes in presence of NADPH by LC-MS/MS analysis; assay type: ADME; summary of the method: as §1
Cytochrome P450 2C8 = Cytochrome P450 2C8 (Homo sapiens, UniProt P10632); experiment: Inhibition of CYP2C8 in human liver microsomes in presence of NADPH by LC-MS/MS analysis; assay type: ADME; summary of the method: as §1
Cytochrome P450 2C9 = Cytochrome P450 2C9 (Homo sapiens, UniProt P11712); experiment: Inhibition of CYP2C9 in human liver microsomes in presence of NADPH by LC-MS/MS analysis; assay type: ADME; summary of the method: as §1
Cytochrome P450 2E1 = Cytochrome P450 2E1 (Homo sapiens, UniProt P05181); experiment: Inhibition of CYP2E1 in human liver microsomes in presence of NADPH by LC-MS/MS analysis; assay type: ADME; summary of the method: as §1
Cytochrome P450 1A2 = Cytochrome P450 1A2 (Homo sapiens, UniProt P05177); experiment: Induction of CYP1A2 activity in human hepatocytes at 0.01 to 1 uM preincubated for 3 days followed by substrate addition measured after 30 mins; assay type: ADME, cell-based; conditions: 0.5 h; summary of the method: as §2
Rattus norvegicus [11] = experiment: Increase in acetylcholine level in Wistar rat ventral hippocampus at 3 mg/kg, po after 6 hrs by LC-MS/MS based microdialysis method; assay type: functional, organism-based
Summary of the method: (§3)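 Male Wistar rats (240−300 g) fitted under isoflurane with a ventral hippocampal guide cannula (AP −5.2, ML +5.0, DV −3.8 mm from bregma). Probe (4 mm membrane) inserted 16 h before study. Perfusion with aCSF pH 7.2 at 1.5 μL/min, 2 h stabilization, five basal 20-min samples. Test agent given p.o.; donepezil and memantine (1 mg/kg s.c. each) given 30 min later in combination arms. Dialysates collected 6 h (4 h for combination), acetylcholine measured by LC-MS/MS, expressed as % of mean basal.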

Rattus norvegicus [12] = experiment: Effect on basal level of acetylcholine in Wistar rat ventral hippocampus at 1 to 3 mg/kg, po after 6 hrs by LC-MS/MS based microdialysis method; assay type: ADME, organism-based; conditions: in vivo; summary of the method: as §3
Salmonella typhimurium [13] = experiment: Mutagenicity in Salmonella typhimurium TA1537 in presence of metabolic activation; assay type: toxicity; conditions: salmonella enterica subsp. enterica serovar typhimurium
Salmonella typhimurium [14] = experiment: Mutagenicity in Salmonella typhimurium TA1535 in absence of metabolic activation; assay type: toxicity; conditions: salmonella enterica subsp. enterica serovar typhimurium
Salmonella typhimurium [15] = experiment: Mutagenicity in Salmonella typhimurium TA100 in presence of metabolic activation; assay type: toxicity; conditions: salmonella enterica subsp. enterica serovar typhimurium
Salmonella typhimurium [16] = experiment: Mutagenicity in Salmonella typhimurium TA100 in absence of metabolic activation; assay type: toxicity; conditions: salmonella enterica subsp. enterica serovar typhimurium
Homo sapiens [17] = experiment: Toxicity in healthy elderly male human subjects administered as multiple ascending dose for 14 days; conditions: 336 h
Rattus norvegicus [18] = experiment: Toxicity in Wistar rat assessed as induction of cholinergic side effects at 1 and 3 mg/kg, po in presence of 1 mg/kg of donepezil and memantine administered sc 30 mins post compound treatment measured after 4 hrs by LC-MS/MS based microdialysis method relative to control; assay type: organism-based; conditions: in vivo
Summary of the method: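 The probe (4 mm membrane) was inserted 16 h before the study and perfused with aCSF (pH 7.2) at 1.5 μL/min, with 2 h stabilization. Five 20-min basal samples were taken before oral compound. Donepezil and memantine (1 mg/kg s.c. each) were given 30 min later. Dialysates were collected for 4 h and acetylcholine measured by LC-MS/MS as % of basal. Comparison was against donepezil+memantine by two-way ANOVA.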

Cytochrome P450 3A4 [19] = target: T2, Cytochrome P450 3A4

T2 sequence (P08684 whole entry): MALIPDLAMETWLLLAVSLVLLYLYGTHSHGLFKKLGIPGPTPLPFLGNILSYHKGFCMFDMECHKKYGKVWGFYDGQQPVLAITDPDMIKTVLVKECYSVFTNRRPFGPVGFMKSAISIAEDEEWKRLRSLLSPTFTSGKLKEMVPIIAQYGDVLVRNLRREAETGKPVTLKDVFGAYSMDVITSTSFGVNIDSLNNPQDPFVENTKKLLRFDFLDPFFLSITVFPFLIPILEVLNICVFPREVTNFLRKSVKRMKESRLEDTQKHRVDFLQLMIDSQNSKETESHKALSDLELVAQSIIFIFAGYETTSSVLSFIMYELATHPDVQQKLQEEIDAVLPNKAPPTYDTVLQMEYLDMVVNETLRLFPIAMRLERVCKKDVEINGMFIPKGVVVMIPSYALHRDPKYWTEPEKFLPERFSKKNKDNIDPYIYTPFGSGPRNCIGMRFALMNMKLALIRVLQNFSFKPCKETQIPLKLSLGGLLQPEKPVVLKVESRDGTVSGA
Sequence of Cytochrome P450 2C8 (P10632 whole entry): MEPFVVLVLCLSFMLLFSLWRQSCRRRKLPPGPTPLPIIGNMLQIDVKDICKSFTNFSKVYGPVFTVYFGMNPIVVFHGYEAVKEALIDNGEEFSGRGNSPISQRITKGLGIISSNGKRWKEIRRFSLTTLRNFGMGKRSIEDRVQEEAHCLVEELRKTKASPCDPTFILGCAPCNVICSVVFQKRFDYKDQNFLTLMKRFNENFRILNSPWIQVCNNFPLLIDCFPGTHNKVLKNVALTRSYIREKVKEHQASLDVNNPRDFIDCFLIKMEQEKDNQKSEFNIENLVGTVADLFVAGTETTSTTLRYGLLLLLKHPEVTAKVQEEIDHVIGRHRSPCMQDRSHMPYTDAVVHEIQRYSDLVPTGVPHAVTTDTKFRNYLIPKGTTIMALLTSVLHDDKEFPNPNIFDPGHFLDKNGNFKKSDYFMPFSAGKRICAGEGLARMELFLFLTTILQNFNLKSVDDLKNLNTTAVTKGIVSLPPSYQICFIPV
Sequence of Alpha-2C adrenergic receptor (P18825 whole entry): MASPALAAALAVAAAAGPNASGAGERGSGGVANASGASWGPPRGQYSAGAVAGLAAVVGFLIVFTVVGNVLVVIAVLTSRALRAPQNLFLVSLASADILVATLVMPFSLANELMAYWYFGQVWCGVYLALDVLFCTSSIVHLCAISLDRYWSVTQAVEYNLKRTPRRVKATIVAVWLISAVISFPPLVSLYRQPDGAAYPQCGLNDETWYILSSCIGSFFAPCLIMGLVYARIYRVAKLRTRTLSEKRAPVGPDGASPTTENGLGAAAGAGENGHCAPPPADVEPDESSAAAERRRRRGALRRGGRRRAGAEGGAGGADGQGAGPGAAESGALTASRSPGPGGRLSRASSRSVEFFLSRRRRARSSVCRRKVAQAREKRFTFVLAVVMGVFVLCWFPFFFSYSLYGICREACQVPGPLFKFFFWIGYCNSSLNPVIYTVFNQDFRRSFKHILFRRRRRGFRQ
Sequence of 5-hydroxytryptamine receptor 4 (Homo sapiens) (Q13639 whole entry): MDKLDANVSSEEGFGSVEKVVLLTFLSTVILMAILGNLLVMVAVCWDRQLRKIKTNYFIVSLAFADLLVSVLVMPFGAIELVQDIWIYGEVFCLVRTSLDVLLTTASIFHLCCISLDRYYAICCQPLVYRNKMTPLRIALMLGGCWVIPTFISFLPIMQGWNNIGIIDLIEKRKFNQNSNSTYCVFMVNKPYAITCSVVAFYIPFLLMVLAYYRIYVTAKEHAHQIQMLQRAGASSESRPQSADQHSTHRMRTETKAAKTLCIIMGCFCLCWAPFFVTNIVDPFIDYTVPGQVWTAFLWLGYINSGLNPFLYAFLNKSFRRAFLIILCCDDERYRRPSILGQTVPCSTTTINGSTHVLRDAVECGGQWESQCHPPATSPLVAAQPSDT
Sequence of Cytochrome P450 2D6 (P10635 whole entry): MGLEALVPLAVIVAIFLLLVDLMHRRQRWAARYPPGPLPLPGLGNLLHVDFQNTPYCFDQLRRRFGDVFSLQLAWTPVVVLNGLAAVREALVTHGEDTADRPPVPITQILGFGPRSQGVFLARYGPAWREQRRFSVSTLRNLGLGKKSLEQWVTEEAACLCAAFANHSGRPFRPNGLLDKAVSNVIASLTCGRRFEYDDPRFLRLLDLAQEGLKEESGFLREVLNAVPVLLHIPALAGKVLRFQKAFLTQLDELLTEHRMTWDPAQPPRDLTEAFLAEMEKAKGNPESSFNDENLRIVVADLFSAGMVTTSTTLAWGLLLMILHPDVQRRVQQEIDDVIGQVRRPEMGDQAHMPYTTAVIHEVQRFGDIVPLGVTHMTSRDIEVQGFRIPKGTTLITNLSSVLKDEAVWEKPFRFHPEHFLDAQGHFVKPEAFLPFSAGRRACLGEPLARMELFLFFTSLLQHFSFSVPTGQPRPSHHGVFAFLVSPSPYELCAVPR
Sequence of Cytochrome P450 2E1 (P05181 whole entry): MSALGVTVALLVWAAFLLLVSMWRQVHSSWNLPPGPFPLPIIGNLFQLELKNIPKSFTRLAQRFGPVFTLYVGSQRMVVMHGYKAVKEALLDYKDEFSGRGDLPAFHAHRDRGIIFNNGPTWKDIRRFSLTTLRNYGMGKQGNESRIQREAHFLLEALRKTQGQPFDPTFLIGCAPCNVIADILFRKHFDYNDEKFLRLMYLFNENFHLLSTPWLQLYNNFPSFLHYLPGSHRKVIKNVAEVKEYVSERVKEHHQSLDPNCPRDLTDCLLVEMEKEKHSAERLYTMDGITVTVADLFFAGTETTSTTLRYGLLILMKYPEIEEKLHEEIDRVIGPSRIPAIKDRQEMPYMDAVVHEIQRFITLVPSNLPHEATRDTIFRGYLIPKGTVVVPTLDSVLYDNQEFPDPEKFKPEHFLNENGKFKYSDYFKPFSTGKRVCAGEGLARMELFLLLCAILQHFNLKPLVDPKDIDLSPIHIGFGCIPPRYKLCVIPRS
Sequence of Cytochrome P450 2A6 (P11509 whole entry): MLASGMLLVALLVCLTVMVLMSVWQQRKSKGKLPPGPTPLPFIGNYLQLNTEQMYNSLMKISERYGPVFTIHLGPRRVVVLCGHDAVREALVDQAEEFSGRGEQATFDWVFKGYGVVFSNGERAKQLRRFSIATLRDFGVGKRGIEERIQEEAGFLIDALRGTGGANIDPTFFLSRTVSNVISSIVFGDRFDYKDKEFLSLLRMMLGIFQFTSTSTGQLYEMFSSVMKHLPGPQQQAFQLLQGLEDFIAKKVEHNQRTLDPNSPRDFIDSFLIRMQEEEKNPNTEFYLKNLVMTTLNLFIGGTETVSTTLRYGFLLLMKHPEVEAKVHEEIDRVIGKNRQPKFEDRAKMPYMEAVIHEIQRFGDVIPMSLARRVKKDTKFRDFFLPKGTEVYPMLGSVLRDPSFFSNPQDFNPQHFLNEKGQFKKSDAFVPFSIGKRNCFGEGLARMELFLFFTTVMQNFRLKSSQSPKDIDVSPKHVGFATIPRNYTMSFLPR
Sequence of Cytochrome P450 1A2 (P05177 whole entry): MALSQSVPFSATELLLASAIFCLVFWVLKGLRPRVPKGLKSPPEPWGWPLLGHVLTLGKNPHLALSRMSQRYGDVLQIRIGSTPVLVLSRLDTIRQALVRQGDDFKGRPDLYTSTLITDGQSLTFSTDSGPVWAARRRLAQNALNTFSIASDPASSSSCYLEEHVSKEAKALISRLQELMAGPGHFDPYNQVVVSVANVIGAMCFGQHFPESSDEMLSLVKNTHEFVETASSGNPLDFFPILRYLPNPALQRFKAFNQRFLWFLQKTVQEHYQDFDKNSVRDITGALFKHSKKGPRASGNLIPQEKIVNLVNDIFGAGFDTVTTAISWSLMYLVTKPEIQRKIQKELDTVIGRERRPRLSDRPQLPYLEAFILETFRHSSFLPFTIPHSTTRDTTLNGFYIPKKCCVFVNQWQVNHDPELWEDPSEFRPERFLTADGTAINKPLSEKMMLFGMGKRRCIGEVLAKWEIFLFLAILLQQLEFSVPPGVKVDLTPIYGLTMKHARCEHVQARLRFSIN
Sequence of Cytochrome P450 2C19 (P33261 whole entry, canonical isoform): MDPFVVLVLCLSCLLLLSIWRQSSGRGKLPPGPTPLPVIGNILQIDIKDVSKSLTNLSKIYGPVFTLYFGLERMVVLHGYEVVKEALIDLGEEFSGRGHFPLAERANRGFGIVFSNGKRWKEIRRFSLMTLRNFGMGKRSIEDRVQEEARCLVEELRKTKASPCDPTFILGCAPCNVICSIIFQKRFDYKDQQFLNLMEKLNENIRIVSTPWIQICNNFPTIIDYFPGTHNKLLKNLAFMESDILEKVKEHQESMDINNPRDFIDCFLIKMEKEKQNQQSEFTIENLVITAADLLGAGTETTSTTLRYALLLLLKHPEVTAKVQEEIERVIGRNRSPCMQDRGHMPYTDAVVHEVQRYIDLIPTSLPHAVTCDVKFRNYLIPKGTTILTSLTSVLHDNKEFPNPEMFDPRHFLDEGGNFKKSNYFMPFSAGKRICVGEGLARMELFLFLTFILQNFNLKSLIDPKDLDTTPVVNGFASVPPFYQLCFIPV
Sequence of Cytochrome P450 2C9 (P11712 whole entry): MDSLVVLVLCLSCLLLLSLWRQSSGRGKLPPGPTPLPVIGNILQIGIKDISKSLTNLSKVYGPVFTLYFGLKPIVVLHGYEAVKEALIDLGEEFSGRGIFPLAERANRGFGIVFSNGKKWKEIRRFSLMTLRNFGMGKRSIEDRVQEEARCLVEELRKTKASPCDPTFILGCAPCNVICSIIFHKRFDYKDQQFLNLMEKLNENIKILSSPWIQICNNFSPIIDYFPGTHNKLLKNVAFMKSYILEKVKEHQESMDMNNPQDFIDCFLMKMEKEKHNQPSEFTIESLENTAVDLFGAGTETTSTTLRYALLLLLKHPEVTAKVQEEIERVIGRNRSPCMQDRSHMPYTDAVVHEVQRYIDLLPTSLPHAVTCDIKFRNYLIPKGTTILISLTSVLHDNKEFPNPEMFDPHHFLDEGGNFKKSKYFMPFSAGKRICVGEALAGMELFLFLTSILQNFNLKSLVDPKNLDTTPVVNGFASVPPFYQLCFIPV

Activity [1]: inactive
Activity [2]: inactive
IC50 (Cytochrome P450 2D6): 13.2 µM
AUC(0-t) [3]: 784 ng·h/mL
half-life [4]: 57 min
Kb [6]: 0.619 µM
fraction unbound at 6 h, 1 µM [7]: 0.02
clearance [8]: 46.4 mL/min/kg
bioavailability [9]: 35%
IC50 (Cytochrome P450 3A4 [10]): 2.64 µM
IC50 (Cytochrome P450 2C19): 5.7 µM
IC50 (Cytochrome P450 2A6): > 10 µM
IC50 (Cytochrome P450 2C8): > 10 µM
IC50 (Cytochrome P450 2C9): > 10 µM
IC50 (Cytochrome P450 2E1): > 10 µM
Activity (Cytochrome P450 1A2): Not Active
IC50 (Cytochrome P450 3A4 [19]): 1.5 µM
Compound: COc1ccc2c(c1)c(CN1CCN(C)CC1)cn2S(=O)(=O)c1ccccc1Br.CS(=O)(=O)O.O
Activity (Homo sapiens [5]): Non-Toxic
Activity (Hepatocyte): Non-Toxic
Activity (Rattus norvegicus [11]): Active
Activity (Rattus norvegicus [12]): Non-Toxic
Activity (Salmonella typhimurium [13]): Non-Toxic
Activity (Salmonella typhimurium [14]): Non-Toxic
Activity (Salmonella typhimurium [15]): Non-Toxic
Activity (Salmonella typhimurium [16]): Non-Toxic
Activity (Homo sapiens [17]): Non-Toxic
Activity (Rattus norvegicus [18]): Non-Toxic
